We go through 58 compounds from ChEMBL document CHEMBL1140409, “Discovery of potent, nonsystemic apical sodium-codependent bile acid transporter inhibitors (Part 2)” (J Med Chem, 2005).

SMILES strings stand for the structures.

The first data set concerns the target T1, Ileal sodium/bile acid cotransporter (Homo sapiens, UniProt Q12908).
T1 sequence (Q12908 whole entry): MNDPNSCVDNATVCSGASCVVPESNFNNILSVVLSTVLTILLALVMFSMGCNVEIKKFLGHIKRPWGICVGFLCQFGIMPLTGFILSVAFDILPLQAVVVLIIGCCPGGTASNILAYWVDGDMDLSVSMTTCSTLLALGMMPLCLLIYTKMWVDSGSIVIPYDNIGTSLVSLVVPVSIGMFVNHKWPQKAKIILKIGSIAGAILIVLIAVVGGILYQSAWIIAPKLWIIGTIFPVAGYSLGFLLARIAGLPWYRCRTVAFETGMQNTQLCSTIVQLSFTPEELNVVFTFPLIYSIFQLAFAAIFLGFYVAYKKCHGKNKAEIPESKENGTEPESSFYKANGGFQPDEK
Description: In vitro inhibition of ASBT mediated uptake of [14C]taurocholate (5 uM) in baby hamster cells expressing human IBAT. The format is cell-based.
Conditions: not given
For `CCCCC1(CCCC)CS(=O)(=O)c2ccc(N(C)C)cc2[C@@H](c2cccc(CO)c2)[C@H]1O` (racemic), inhibition was half-maximal at 4.5 nM (IC50).

For the compound `CCCCC1(CCCC)CS(=O)(=O)c2ccc(N(C)C)cc2[C@@H](c2cccc(CN(C)C)c2)[C@H]1O` (racemic), the half-inhibitory concentration (IC50) – broadly, the midpoint of a concentration-inhibition curve – came out at 47 nM.

In turn, `CCCCC1(CCCC)CS(=O)(=O)c2ccc(N(C)C)cc2[C@@H](c2cccc(N)c2)[C@H]1O` (racemic) returned a half-maximal inhibitory concentration (IC50) of 2 nM. Still for that read-out and setting: the result for `CCCCC1(CCCC)CS(=O)(=O)c2ccc(N(C)C)cc2[C@@H](c2ccc(OCCCCCN(CC)CC)cc2)[C@H]1O` reads 16 nM; that for `CCCCC1(CCCC)CS(=O)(=O)c2ccc(N(C)C)cc2[C@@H](c2ccc(OCCOCC[N+](CC)(CC)CC)cc2)[C@H]1O`, 5.7 nM. Same read-out and setting: the result for `CCCCC1(CCCC)CS(=O)(=O)c2ccc(N(C)C)cc2[C@@H](c2ccc(OCCOCCOCCN(CC)CC)cc2)[C@H]1O` reads 30 nM; that for `CCCCC1(CCCC)CS(=O)(=O)c2ccc(N(C)C)cc2[C@@H](c2ccc3cc(OC)ccc3c2)[C@H]1O` (racemic), 75 nM. With `CCCCC1(CCCC)CS(=O)(=O)c2ccc(N(C)C)cc2[C@@H](c2ccsc2)[C@H]1O` (racemic), the IC50 worked out at 5 nM. As to `CCCCC1(CCCC)CS(=O)(=O)c2ccc(N(C)C)cc2[C@@H](c2cccc(OC)c2)[C@H]1O` (racemic), the IC50 came to 11 nM. The compound `CCCCC1(CCCC)CS(=O)(=O)c2ccc(N(C)C)cc2[C@@H](c2ccc(OCCOCC[N+]34CCN(CC3)CC4)cc2)[C@H]1O` gave a concentration for half-maximal inhibition (IC50) of 8.5 nM. The same measure, in the same setting: the result for `CCCCC1(CCCC)CS(=O)(=O)c2ccc(N(C)C)cc2[C@@H](c2ccc(OCCCCC[N+](CC)(CC)CC)cc2)[C@H]1O` reads 2 nM; that for `CCCCC1(CCCC)CS(=O)(=O)c2ccc(N(C)C)cc2[C@@H](c2cccc(O)c2)[C@H]1O` (racemic), 7.3 nM. In turn, `CCCCC1(CCCC)CS(=O)(=O)c2ccc(N(C)C)cc2[C@@H](c2ccc(C(=O)OC)cc2)[C@H]1O` (racemic) had an IC50 of 41 nM. On the same count and under the same terms, the result for `CCCCC1(CCCC)CS(=O)(=O)c2ccc(N(C)C)cc2[C@@H](c2ccc[n+](C)c2)[C@H]1O` (racemic) reads 220 nM; that for `CCCCC1(CCCC)CS(=O)(=O)c2ccc(N(C)C)cc2[C@@H](c2ccc(OCc3ccncc3)cc2)[C@H]1O`, 28 nM. Still for that read-out and setting: next, `CCCCC1(CCCC)CS(=O)(=O)c2ccc(N(C)C)cc2[C@@H](c2cccc(NCC(=O)NCC(=O)O)c2)[C@H]1O`: 0.3 nM. The same measure, in the same setting: the result for `CCCCC1(CCCC)CS(=O)(=O)c2ccc(N(C)C)cc2[C@@H](c2ccc(O)cc2)[C@H]1O` (racemic) reads 2.2 nM.

As to `CCCCC1(CCCC)CS(=O)(=O)c2ccc(N(C)C)cc2[C@@H](c2ccc(OCC[N+](C)(C)C)cc2)[C@H]1O`, the 50% inhibitory concentration (IC50) was determined as 260 nM.

For `CCCCC1(CCCC)CS(=O)(=O)c2ccc(N(C)C)cc2[C@@H](c2ccncc2)[C@H]1O` (racemic), the IC50 was determined as 8 nM. Same read-out and setting: next, `CCCCC1(CCCC)CS(=O)(=O)c2ccc(N(C)C)cc2[C@@H](c2ccc(C[n+]3ccccc3)cc2)[C@H]1O` (racemic): 850 nM. Same read-out and setting: next, `CCCCC1(CCCC)CS(=O)(=O)c2ccc(N(C)C)cc2[C@@H](c2ccc(OC)c(F)c2)[C@H]1O` (racemic): 3.6 nM. Same read-out and setting: the result for `CCCCC1(CCCC)CS(=O)(=O)c2ccc(N(C)C)cc2[C@@H](c2cccc(OCC[N+](CC)(CC)CC)c2)[C@H]1O` reads 7 nM; that for `CCCCC1(CCCC)CS(=O)(=O)c2ccc(N(C)C)cc2[C@@H](c2ccc(OCc3cc[n+](CC)cc3)cc2)[C@H]1O`, 6 nM. As for `CCCCC1(CCCC)CS(=O)(=O)c2ccc(N(C)C)cc2[C@@H](c2cccc(C(=O)OC)c2)[C@H]1O` (racemic), the IC50 was 7 nM. The same measure, in the same setting: the result for `CCCCC1(CCCC)CS(=O)(=O)c2ccc(N(C)C)cc2[C@@H](c2cccc(OCCCCC[N+](CC)(CC)CC)c2)[C@H]1O` reads 2 nM; that for `CCCCC1(CCCC)CS(=O)(=O)c2ccc(N(C)C)cc2[C@@H](c2cccnc2)[C@H]1O` (racemic), 7.5 nM; that for `CCCCC1(CCCC)CS(=O)(=O)c2ccc(N(C)C)cc2[C@@H](c2cccc(C[n+]3ccccc3)c2)[C@H]1O` (racemic), 7.5 nM.

For the compound `CCCCC1(CCCC)CS(=O)(=O)c2ccc(N(C)C)cc2[C@@H](c2ccc(C[N+](C)(C)C)cc2)[C@H]1O` (racemic), the midpoint of inhibition, the IC50, lay at 8800 nM. On to `CCCCC1(CCCC)CS(=O)(=O)c2ccc(N(C)C)cc2[C@@H](c2ccc(OCCN(C)C)cc2)[C@H]1O`, for which the IC50 turned out to be 340 nM. Still for that read-out and setting: the result for `CCCCC1(CCCC)CS(=O)(=O)c2ccc(N(C)C)cc2[C@@H](c2cccc(C[N+](C)(C)C)c2)[C@H]1O` reads 67 nM; that for `CCCCC1(CCCC)CS(=O)(=O)c2ccc(N(C)C)cc2[C@@H](c2ccc(OCCOCCOCCN3CCCN(C)CCN(C)CCCN(C)CC3)c(F)c2)[C@H]1O`, 3 nM. The same measure, in the same setting: next, `CCCCC1(CCCC)CS(=O)(=O)c2ccc(N(C)C)cc2[C@@H](c2ccc(O)c(O)c2)[C@H]1O` (racemic): 9.5 nM. Same read-out and setting: the result for `CCCCC1(CCCC)CS(=O)(=O)c2ccc(N(C)C)cc2[C@@H](c2ccc(OCCOCCOCC[N+](C)(C)C)cc2)[C@H]1O` reads 4 nM; that for `CCCCC1(CCCC)CS(=O)(=O)c2ccc(N(C)C)cc2[C@@H](c2ccc3cc(O)ccc3c2)[C@H]1O` (racemic), 17 nM; that for `CCCCC1(CCCC)CS(=O)(=O)c2ccc(N(C)C)cc2[C@@H](c2ccc(OC)cc2)[C@H]1O` (racemic), 6.8 nM.

With `CCCCC1(CCCC)CS(=O)(=O)c2ccc(N(C)C)cc2[C@@H](c2cccc(CS(=O)(=O)O)c2)[C@H]1O` (racemic), the IC50 came out at 3.7 nM.

On to `CCCCC1(CCCC)CS(=O)(=O)c2ccc(N(C)C)cc2[C@@H](c2ccccn2)[C@H]1O` (racemic), for which half-maximal inhibition (IC50) was put at 5 nM. The same measure, in the same setting: the result for `CCCCC1(CCCC)CS(=O)(=O)c2ccc(N(C)C)cc2[C@@H](c2cccc3ccccc23)[C@H]1O` (racemic) reads 620 nM. The same measure, in the same setting: the result for `CCCCC1(CCCC)CS(=O)(=O)c2ccc(N(C)C)cc2[C@@H](c2ccc(F)c(F)c2)[C@H]1O` (racemic) reads 22 nM; that for `CCCCC1(CCCC)CS(=O)(=O)c2ccc(N(C)C)cc2[C@@H](c2ccc(OC)c(OC)c2)[C@H]1O` (racemic), 20 nM; that for `CCCCC1(CCCC)CS(=O)(=O)c2ccc(N(C)C)cc2[C@@H](c2cccc(Nc3ccncc3)c2)[C@H]1O`, 52 nM.

Take `CCCCC1(CCCC)CS(=O)(=O)c2ccc(N(C)C)cc2[C@@H](c2cccs2)[C@H]1O` (racemic): it took 30 nM to reach half-maximal inhibition (IC50). Same read-out and setting: the result for `CCCCC1(CCCC)CS(=O)(=O)c2ccc(N(C)C)cc2[C@@H](c2ccc(OCCOCCOCCN(CCO)CCO)cc2)[C@H]1O` reads 9 nM; that for `CCCCC1(CCCC)CS(=O)(=O)c2ccc(N(C)C)cc2[C@@H](c2cccc(NC(=O)CCCC[N+](CC)(CC)CC)c2)[C@H]1O`, 0.76 nM. Still for that read-out and setting: next, `CCCCC1(CCCC)CS(=O)(=O)c2ccc(N(C)C)cc2[C@@H](c2cccc(OCCN(CC)CC)c2)[C@H]1O`: 45 nM; `CCCCC1(CCCC)CS(=O)(=O)c2ccc(N(C)C)cc2[C@@H](c2ccc(CN(CC)CC)cc2)[C@H]1O` (racemic): 930 nM; `CCCCC1(CCCC)CS(=O)(=O)c2ccc(N(C)C)cc2[C@@H](c2ccc(OCCCCC[N+]34CCN(CC3)CC4)cc2)[C@H]1O`: 0.5 nM. Same read-out and setting: next, `CCCCC1(CCCC)CS(=O)(=O)c2ccc(N(C)C)cc2[C@@H](c2ccc(OCCOCCOCC[N+]34CCN(CC3)CC4)cc2)[C@H]1O`: 4 nM; `CCCCC1(CCCC)CS(=O)(=O)c2ccc(N(C)C)cc2[C@@H](c2ccc(CO)cc2)[C@H]1O` (racemic): 11 nM; `CCCCC1(CCCC)CS(=O)(=O)c2ccc(N(C)C)cc2[C@@H](c2ccc(C(C)(C)C)cc2)[C@H]1O` (racemic): 1000 nM. Regarding `CCCCC1(CCCC)CS(=O)(=O)c2ccc(N(C)C)cc2[C@@H](c2ccc(C[N+](CC)(CC)CC)cc2)[C@H]1O` (racemic), inhibition was half-maximal at 5500 nM (IC50).

Turning to `CCCCC1(CCCC)CS(=O)(=O)c2ccc(N(C)C)cc2[C@@H](c2cccc(Nc3cc[n+](C)cc3)c2)[C@H]1O`, the IC50 is 2 nM.

With `CCCCC1(CCCC)CS(=O)(=O)c2ccc(N(C)C)cc2[C@@H](c2ccc(C(=O)O)cc2)[C@H]1O` (racemic), the IC50 came to 320 nM. Take `CCCCC1(CCCC)CS(=O)(=O)c2ccc(N(C)C)cc2[C@@H](c2ccc(SC)cc2)[C@H]1O` (racemic): the 50% inhibitory concentration (IC50) was determined as 42 nM.

Test system in a further data set: not listed separately
Description: Efficacy to increase fecal bile acid excretion; + is more efficacious. The format is ADME, tissue-based, Feces. The following applies: rat. In a few lines: (§1)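 Male Wistar rats (275–300 g) were gavaged once each morning for 4 days at 5, 0.2 or 0.04 mpk in aqueous 0.2% (v/v) Tween-80 (2 mL/kg). Feces from the final 48 h were homogenized in twice their weight of water. Homogenate was diluted in butanol/water (2:0.6), extracted 45 min at 37 °C, centrifuged, and bile acids (μmol/day) measured enzymatically. Scores compared against a reference analogue at 0.04 mg/kg.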
With `CCCCC1(CCCC)CS(=O)(=O)c2ccc(N(C)C)cc2[C@@H](c2ccc(OCC(=O)NCC(=O)O)cc2)[C@H]1O`, the Efficacy result is on record as “More efficacious than analogue 2”. The same measure, in the same setting: next, `CCCCC1(CCCC)CS(=O)(=O)c2ccc(N(C)C)cc2[C@@H](c2ccc(OCCC[N+]34CCN(CC3)CC4)cc2)[C@H]1O`: “More efficacious than analogue 2”. Still for that read-out and setting: next, `CCCCC1(CCCC)CS(=O)(=O)c2ccc(N(C)C)cc2[C@@H](c2ccc(OCCCC[N+]34CCN(CC3)CC4)cc2)[C@H]1O`: “More efficacious than analogue 2”.

Test system in a further data set: not listed separately
Description: Amount (dissolved in aqueous Tween-80) in bile of rat was determined by fecal bile acid content for 45 min in a 37 degree C. Further details: concentration or dose not given beside the values. Type of data set: ADME, tissue-based, Feces. The following applies: in vivo, 0.75 h. In a few lines: as §1
Compound `CCCCC1(CCCC)CS(=O)(=O)c2ccc(N(C)C)cc2[C@@H](c2ccc(OCC(=O)NCC(=O)O)cc2)[C@H]1O` gave an Activity of 7.14%. Compound `CCCCC1(CCCC)CS(=O)(=O)c2ccc(N(C)C)cc2[C@@H](c2ccc(OCCC[N+]34CCN(CC3)CC4)cc2)[C@H]1O` came in with an Activity of 0.21%.

In turn, `CCCCC1(CCCC)CS(=O)(=O)c2ccc(N(C)C)cc2[C@@H](c2ccc(OCCCC[N+]34CCN(CC3)CC4)cc2)[C@H]1O` had an Activity of 0.12%. The same measure, in the same setting: the result for `CCCCC1(CCCC)CS(=O)(=O)c2ccc(N(C)C)cc2[C@@H](c2ccc(OCc3ccc(CN(CC(=O)O)CC(=O)O)cc3)cc2)[C@H]1O` reads 0.12%.
